Measurements reported in ChEMBL document CHEMBL2434891, “Design, synthesis, and in vitro cancer cell growth inhibition evaluation and antimalarial testing of trioxanes installed in cyclic 2-enoate substructures” (Eur J Med Chem, 2013).
Converted amounts (≈) assume the structure as drawn.

Key:
MKN-28 = assay: Cytotoxicity against human MKN28 cells after 72 hrs by SRB assay; type: functional; conditions: MKN-28, 72 h
St-4 = assay: Cytotoxicity against human St-4 cells after 72 hrs by SRB assay; type: functional; conditions: St-4, 72 h
SK-OV-3 = assay: Cytotoxicity against human SKOV3 cells after 72 hrs by SRB assay; type: functional; conditions: SK-OV-3, 72 h
OVCAR-4 = assay: Cytotoxicity against human OVCAR4 cells after 72 hrs by SRB assay; type: functional; conditions: OVCAR-4, 72 h
DMS-273 = assay: Cytotoxicity against human DMS273 cells after 72 hrs by SRB assay; type: functional; conditions: DMS-273, 72 h
NCI-H226 = assay: Cytotoxicity against human NCI-H226 cells after 72 hrs by SRB assay; type: functional; conditions: NCI-H226, 72 h
HCT-15 = assay: Cytotoxicity against human HCT15 cells after 72 hrs by SRB assay; type: functional; conditions: HCT-15, 72 h
HCC 2998 = assay: Cytotoxicity against human HCC2998 cells after 72 hrs by SRB assay; type: functional; conditions: HCC 2998, 72 h
SNB-75 = assay: Cytotoxicity against human SNB75 cells after 72 hrs by SRB assay; type: functional; conditions: SNB-75, 72 h
U-251 = assay: Cytotoxicity against human U251 cells after 72 hrs by SRB assay; type: functional; conditions: U-251, 72 h
MDA-MB-231 = assay: Cytotoxicity against human MDA-MB-231 cells after 72 hrs by SRB assay; type: functional; conditions: MDA-MB-231, 72 h
MCF7 = assay: Cytotoxicity against human MCF7 cells after 72 hrs by SRB assay; type: functional; conditions: MCF7, 72 h
L6 = assay: Cytotoxicity against rat L6 cells after 70 hrs by alamar blue assay; conditions: L6, 70 h
Plasmodium falciparum = assay: Antimalarial activity against erythrocytic stage of Plasmodium falciparum NF54 infected in RBC after 48 hrs by [3H]-hypoxanthine incorporation assay; type: functional, organism-based
BALB/3T3 = assay: Cytotoxicity against mouse BALB/3T3 cells after 72 hrs by SRB assay; type: cell-based; conditions: BALB/3T3, 72 h
How it was run: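 Adherent cells grown at 37 °C and 5% CO2. A549 and HCT116 were in RPMI 1640/OptiMEM (50:50) with 5% FBS; BALB/3T3 in Dulbecco medium with 10% FBS and pyruvate. Seeded at 1×10^4/well 24 h before dosing, then 72 h at 10–0.01 µg/mL final. Fixed with cold 50% TCA, stained with 0.4% SRB, dye extracted in 10 mM Tris, read at 540 nm.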

[1] = read-out: LC50 (the source's name)
[2] = read-out: pLC50 (the source's name) (converted)

`COc1ccc(C2O[C@]34CC(c5cccc(OC)c5)OC(=O)C3=C[C@@]2(C)OO4)cc1` (some centres undefined) showed a TGI (MKN-28) of 36 µM, a GI50 (MKN-28; read-out: GI50) of 11 µM and a CC50 (MKN-28; [1]) of 100 µM. It also gave a TGI (St-4) of 45 µM, a GI50 (St-4; read-out: GI50) of 18 µM and a CC50 (St-4; [1]) of 100 µM. It also gave a TGI (SK-OV-3) of 33 µM, a GI50 (SK-OV-3; read-out: GI50) of 1.9 µM and a CC50 (SK-OV-3; [1]) of 58 µM. The TGI (OVCAR-4) was 11 µM, the GI50 (OVCAR-4; read-out: GI50) was 1.5 µM and the CC50 (OVCAR-4; [1]) was 42 µM. For the same compound, the TGI (DMS-273) was 27 µM, the GI50 (DMS-273; read-out: GI50) was 10 µM and the CC50 (DMS-273; [1]) was 74 µM. For the same compound, the TGI (NCI-H226) was 40 µM, the GI50 (NCI-H226; read-out: GI50) was 18 µM and the CC50 (NCI-H226; [1]) was 92 µM. It also gave a TGI (HCT-15) of 17 µM, a GI50 (HCT-15; read-out: GI50) of 3.7 µM and a CC50 (HCT-15; [1]) of 100 µM. It also gave a TGI (HCC 2998) of 22 µM, a GI50 (HCC 2998; read-out: GI50) of 6.3 µM and a CC50 (HCC 2998; [1]) of 62 µM. The TGI (SNB-75) was 28 µM, the GI50 (SNB-75; read-out: GI50) was 12 µM and the CC50 (SNB-75; [1]) was 64 µM. For the same compound, the TGI (U-251) was 33 µM, the GI50 (U-251; read-out: GI50) was 16 µM and the CC50 (U-251; [1]) was 68 µM. For the same compound, the TGI (MDA-MB-231) was 18 µM, the GI50 (MDA-MB-231; read-out: GI50) was 5.4 µM and the CC50 (MDA-MB-231; [1]) was 51 µM. The TGI (MCF7) was 29 µM, the GI50 (MCF7; read-out: GI50) was 10 µM and the CC50 (MCF7; [1]) was 87 µM.

`COc1ccc(C2O[C@]34CC(c5cccc(Cl)c5)OC(=O)C3=C[C@@]2(C)OO4)cc1` (some centres undefined) gave an IC50 (L6) of 0.46 µg/mL (≈ 1.11 µM), an IC50 (Plasmodium falciparum) of 1.38 µg/mL (≈ 3.33 µM) and an IC50 (BALB/3T3) of 8.97 µM. For the same compound, the TGI (MKN-28) was 40 µM, the GI50 (MKN-28; read-out: GI50) was 14 µM and the CC50 (MKN-28; [1]) was 100 µM. For the same compound, the GI50 (MKN-28; read-out: pGI50 (converted)) was 11 µM, the CC50 (MKN-28; read-out: pLC50 (converted)) was over 100 µM and the TGI (St-4) was 47 µM. It also gave a GI50 (St-4; read-out: GI50) of 19 µM, a CC50 (St-4; [1]) of 100 µM and a GI50 (St-4; read-out: pGI50 (converted)) of 17.8 µM. For the same compound, the CC50 (St-4; read-out: pLC50 (converted)) was over 100 µM, the TGI (SK-OV-3) was 29 µM and the GI50 (SK-OV-3; read-out: GI50) was 16 µM. For the same compound, the CC50 (SK-OV-3; [1]) was 54 µM, the GI50 (SK-OV-3; read-out: pGI50 (converted)) was 19.1 µM and the CC50 (SK-OV-3; [2]) was 58.9 µM. For the same compound, the TGI (OVCAR-4) was 24 µM, the GI50 (OVCAR-4; read-out: GI50) was 9.2 µM and the CC50 (OVCAR-4; [1]) was 59 µM. It also gave a GI50 (OVCAR-4; read-out: pGI50 (converted)) of 1.55 µM, a CC50 (OVCAR-4; [2]) of 41.7 µM and a TGI (DMS-273) of 31 µM. For the same compound, the GI50 (DMS-273; read-out: GI50) was 14 µM, the CC50 (DMS-273; [1]) was 69 µM and the GI50 (DMS-273; read-out: pGI50 (converted)) was 10.2 µM. The CC50 (DMS-273; [2]) was 74.1 µM, the TGI (NCI-H226) was 48 µM and the GI50 (NCI-H226; read-out: GI50) was 20 µM. For the same compound, the CC50 (NCI-H226; [1]) was 100 µM, the GI50 (NCI-H226; read-out: pGI50 (converted)) was 17.8 µM and the CC50 (NCI-H226; [2]) was 91.2 µM. It also gave a TGI (HCT-15) of 24 µM, a GI50 (HCT-15; read-out: GI50) of 4.4 µM and a CC50 (HCT-15; [1]) of 100 µM. It also gave a GI50 (HCT-15; read-out: pGI50 (converted)) of 3.72 µM, a CC50 (HCT-15; read-out: pLC50 (converted)) of over 100 µM and a TGI (HCC 2998) of 30 µM. It also gave a GI50 (HCC 2998; read-out: GI50) of 15 µM, a CC50 (HCC 2998; [1]) of 62 µM and a GI50 (HCC 2998; read-out: pGI50 (converted)) of 6.31 µM. It also gave a CC50 (HCC 2998; [2]) of 61.7 µM, a TGI (SNB-75) of 28 µM and a GI50 (SNB-75; read-out: GI50) of 12 µM. For the same compound, the CC50 (SNB-75; [1]) was 67 µM, the GI50 (SNB-75; read-out: pGI50 (converted)) was 12.3 µM and the CC50 (SNB-75; [2]) was 63.1 µM. The TGI (U-251) was 36 µM, the GI50 (U-251; read-out: GI50) was 18 µM and the CC50 (U-251; [1]) was 73 µM. The GI50 (U-251; read-out: pGI50 (converted)) was 15.8 µM, the CC50 (U-251; [2]) was 69.2 µM and the TGI (MDA-MB-231) was 26 µM. It also gave a GI50 (MDA-MB-231; read-out: GI50) of 12 µM, a CC50 (MDA-MB-231; [1]) of 58 µM and a GI50 (MDA-MB-231; read-out: pGI50 (converted)) of 5.37 µM. It also gave a CC50 (MDA-MB-231; [2]) of 51.3 µM, a TGI (MCF7) of 27 µM and a GI50 (MCF7; read-out: GI50) of 11 µM. The CC50 (MCF7; [1]) was 69 µM, the GI50 (MCF7; read-out: pGI50 (converted)) was 10 µM and the CC50 (MCF7; [2]) was 87.1 µM.
